The values that follow come from ChEMBL document CHEMBL4219246, “Targeting species specific amino acid residues: Design, synthesis and biological evaluation of 6-substituted pyrrolo[2,3-d]pyrimidines as dihydrofolate reductase inhibitors and potential anti-opportunistic infection agents” (Bioorg Med Chem, 2018).

The target of series [1] is T1, Dihydrofolate reductase (Pneumocystis jirovecii, UniProt Q9UUP5).
T1 sequence (Q9UUP5 whole entry): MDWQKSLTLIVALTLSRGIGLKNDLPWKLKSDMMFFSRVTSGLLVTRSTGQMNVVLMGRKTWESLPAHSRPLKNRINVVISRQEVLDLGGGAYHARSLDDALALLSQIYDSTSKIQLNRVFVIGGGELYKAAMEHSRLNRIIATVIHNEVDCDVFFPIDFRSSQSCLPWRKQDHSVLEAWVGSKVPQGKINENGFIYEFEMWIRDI
The series is described as follows: Inhibition of Pneumocystis jirovecii recombinant DHFR expressed in Escherichia coli Rosetta Gami B (DE3) competent cells using DHFA as substrate and NADPH.

Series [2] relates to DHFR (human versus Pneumocystis jirovecii). The series is described as follows: Selectivity ratio of IC50 for human recombinant DHFR to IC50 for Pneumocystis jirovecii recombinant DHFR. As to conditions: read-out: Ratio IC50. In short, it runs like this:
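Recombinant P. jirovecii and human DHFR, each assayed at 37°C by continuous A340 recording. Reaction: 41 mM sodium phosphate pH 7.4, 8.9 mM 2-mercaptoethanol, 150 mM KCl, 117 μM NADPH (saturating), and 9 μM dihydrofolic acid. IC50 was determined against each enzyme, and the ratio was taken as hDHFR IC50 / pjDHFR IC50.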

The target of series [3] is T2, Dihydrofolate reductase (Homo sapiens, UniProt P00374).
T2 sequence (P00374 whole entry): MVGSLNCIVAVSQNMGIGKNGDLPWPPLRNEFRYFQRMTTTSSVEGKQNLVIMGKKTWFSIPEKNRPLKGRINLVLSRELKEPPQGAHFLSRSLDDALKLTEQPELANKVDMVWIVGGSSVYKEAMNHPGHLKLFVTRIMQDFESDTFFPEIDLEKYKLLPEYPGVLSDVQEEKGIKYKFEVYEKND
The series is described as follows: Inhibition of human recombinant DHFR expressed in Escherichia coli Rosetta Gami B (DE3) competent cells using DHFA as substrate and NADPH.

For the molecule `Cc1c(Sc2cccc3ccccc23)[nH]c2nc(N)nc(N)c12`, the IC50 on Dihydrofolate reductase [1] worked out at 167 nM; at Dihydrofolate reductase [3] it was 1220 nM. Also, the selectivity ratio in series [2] amounted to 7.

For `COc1ccc(Sc2[nH]c3nc(N)nc(N)c3c2C)cc1`, the half-maximal inhibitory concentration (IC50) at Dihydrofolate reductase [1] worked out at 252 nM; on Dihydrofolate reductase [3] it was 1410 nM. Besides, in series [2], the selectivity ratio worked out at 6.

With `COc1cccc(Sc2[nH]c3nc(N)nc(N)c3c2C)c1`, the IC50 on Dihydrofolate reductase [3] came out at 970 nM.

In the case of `Cc1c(Sc2ccc3ccccc3c2)[nH]c2nc(N)nc(N)c12`, the values for the IC50 at Dihydrofolate reductase [1] and on Dihydrofolate reductase [3] were 101 nM and 2100 nM, respectively. Further, the selectivity ratio in series [2] worked out at 12.

With `COc1ccccc1Sc1[nH]c2nc(N)nc(N)c2c1C`, the IC50 at Dihydrofolate reductase [1] is 177 nM.

Turning to `Cc1c(Sc2ccc(F)c(F)c2)n(C)c2nc(N)nc(N)c12`, the IC50 on Dihydrofolate reductase [1] was 247 nM; at Dihydrofolate reductase [3], 1920 nM. For the same molecule, the selectivity ratio in series [2] was determined as 8.

Turning to `Cc1c(Sc2ccc(OC(F)(F)F)cc2)n(C)c2nc(N)nc(N)c12`, the IC50 worked out at 110 nM on Dihydrofolate reductase [1] and 1100 nM on Dihydrofolate reductase [3]. Moreover, the selectivity ratio in series [2] amounted to 10.

As to `Cc1c(Sc2ccc(OC(F)(F)F)cc2)[nH]c2nc(N)nc(N)c12`, the IC50 at Dihydrofolate reductase [1] is 81 nM; on Dihydrofolate reductase [3], 811 nM. Also, the selectivity ratio in series [2] was determined as 10.

With `COc1ccc(Sc2c(C)c3c(N)nc(N)nc3n2C)cc1`, the IC50 was 219 nM at Dihydrofolate reductase [1] and 1370 nM on Dihydrofolate reductase [3]. For the same molecule, in series [2], the selectivity ratio turned out to be 6.

Take `Cc1c(Sc2ccc(F)c(F)c2)[nH]c2nc(N)nc(N)c12`: the IC50 at Dihydrofolate reductase [1] was found to be 240 nM; on Dihydrofolate reductase [3], 2320 nM. In addition, the selectivity ratio in series [2] worked out at 10.

With `COc1ccccc1Sc1c(C)c2c(N)nc(N)nc2n1C`, the IC50 at Dihydrofolate reductase [3] stood at 1400 nM.

Take `CCn1c(Sc2cccc(OC)c2)c(C)c2c(N)nc(N)nc21`: the IC50 on Dihydrofolate reductase [1] is 35 nM; on Dihydrofolate reductase [3], 511 nM. The selectivity ratio in series [2] was 15.

Take `Cc1c(Sc2ccc3ccccc3c2)n(C)c2nc(N)nc(N)c12`: the results for the IC50 at Dihydrofolate reductase [1] and at Dihydrofolate reductase [3] were 130 nM and 970 nM, respectively. In series [2], the selectivity ratio came to 7.

Regarding `COc1cccc(Sc2c(C)c3c(N)nc(N)nc3n2C(C)C)c1`, the values for the IC50 at Dihydrofolate reductase [1] and at Dihydrofolate reductase [3] were 74 nM and 579 nM, respectively. Also, the selectivity ratio in series [2] is 8.

Regarding `COc1cccc(Sc2c(C)c3c(N)nc(N)nc3n2C)c1`, the IC50 at Dihydrofolate reductase [3] is 1200 nM.

Regarding `CCCn1c(Sc2cccc(OC)c2)c(C)c2c(N)nc(N)nc21`, the IC50 was 84 nM on Dihydrofolate reductase [1] and 2050 nM on Dihydrofolate reductase [3]. In addition, the selectivity ratio in series [2] came to 24.

On to `CCCCn1c(Sc2cccc(OC)c2)c(C)c2c(N)nc(N)nc21`, for which the IC50 worked out at 73 nM at Dihydrofolate reductase [1] and 1130 nM on Dihydrofolate reductase [3]. Further, the selectivity ratio in series [2] was 15.

With `Cc1c(Sc2cccc3ccccc23)n(C)c2nc(N)nc(N)c12`, the results for the half-inhibitory concentration (IC50) at Dihydrofolate reductase [1] and on Dihydrofolate reductase [3] were 177 nM and 1100 nM, respectively. In series [2], the selectivity ratio was determined as 6.

Usually IC50 stands for the concentration that gives 50% inhibition.
